According to ChEMBL document CHEMBL1154198, “Chemical genetics of Plasmodium falciparum” (Nature, 2010):

Experiments:
Leishmania major = assay: ST_JUDE: Cytotoxicity using Alamar Blue to measure viability of Leishmania major; type: functional, organism-based
Outline: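 L. major promastigotes; drug susceptibility read with Alamar Blue.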

[1] = ST_JUDE: Cytotoxicity using luciferase to measure ATP as an indicator of the viability of human foreskin fibroblast cells (BJ); type: toxicity, cell-based
Plasmodium falciparum [2] = assay: ST_JUDE: Cytotoxicity against Plasmodium falciparum W2; type: functional, organism-based
[3] = ST_JUDE: Cytotoxicity using luciferase to measure ATP as an indicator of the viability of human epithelial hepatocellular carcinoma cells (HepG2); type: toxicity, cell-based
Plasmodium falciparum [4] = assay: ST_JUDE: Cytotoxicity against Plasmodium falciparum 3D7; type: functional, organism-based
Outline: (§1)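 Asexual P. falciparum grown in human erythrocytes, exposed to compounds for 72 h, and growth read as the DNA quantity in treated versus control cultures. Dose-response run at 12 concentrations from 10 μM to 5 nM.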

[5] = ST_JUDE: Cytotoxicity using luciferase to measure ATP as an indicator of the viability of human Burkitt''s lymphoma lymphoblast cells (Raji); type: toxicity, cell-based
[6] = ST_JUDE: Cytotoxicity using luciferase to measure ATP as an indicator of the viability of human epithelial embryonic kidney cells (HEK293); type: toxicity, cell-based
Plasmodium falciparum [7] = assay: ST_JUDE: Cytotoxicity against Plasmodium falciparum SB-A6; type: functional, organism-based
Plasmodium falciparum [8] = assay: ST_JUDE: Cytotoxicity against Plasmodium falciparum K1; type: functional, organism-based; outline: as §1
Toxoplasma gondii = assay: ST_JUDE: Growth inhibition of to Toxoplasma gondii, in human U-2OS cells, as measured by luciferase.; type: functional, organism-based; conditions: RH, U2OS
Outline: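 T. gondii parasites engineered to express luciferase; drug sensitivity read by luminescence.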

Plasmodium falciparum [9] = assay: ST_JUDE: Plasmodium falciparum K1 EC50 (uM) as measured by SYBR green dye; type: functional, organism-based
Plasmodium falciparum [10] = assay: ST_JUDE: Cytotoxicity against Plasmodium falciparum Dd2; type: functional, organism-based
Trypanosoma brucei = assay: ST_JUDE: Cytotoxicity using luciferase to measure ATP as an indicator of the viability of Trypanosoma brucei; type: functional, organism-based
Plasmodium falciparum [11] = assay: ST_JUDE: Plasmodium falciparum 3D7 EC50 (uM) as measured by SYBR green dye; type: functional, organism-based
Plasmodium falciparum [12] = assay: ST_JUDE: Cytotoxicity against Plasmodium falciparum V1/S; type: functional, organism-based
Plasmodium falciparum [13] = assay: ST_JUDE: Cytotoxicity against Plasmodium falciparum D10 transfected with yeast DHOD; type: functional, organism-based

Row | SMILES | EC50 (Leishmania major) [nM] | EC50 [1] [nM] | EC50 (Plasmodium falciparum [2]) [nM] | EC50 [3] [nM] | EC50 (Plasmodium falciparum [4]) [nM] | EC50 [5] [nM] | EC50 [6] [nM] | EC50 (Plasmodium falciparum [7]) [nM] | EC50 (Plasmodium falciparum [8]) [nM] | EC50 (Toxoplasma gondii) [nM] | EC50 (Plasmodium falciparum [9]) [nM] | EC50 (Plasmodium falciparum [10]) [nM] | EC50 (Trypanosoma brucei) [nM] | EC50 (Plasmodium falciparum [11]) [nM] | EC50 (Plasmodium falciparum [12]) [nM] | EC50 (Plasmodium falciparum [13]) [nM]
1 | CC(C)(C)c1cc(/N=N/C(=O)c2ccncc2)cc(C(C)(C)C)c1O | > 12200 | > 28400 | 1110 | > 28400 | 602 | 682 | 971 | 462 | 480 | 2300 | 496 | 1010 | 1010 | 545 | 508 | 478
2 | CCOc1ccc(N(C(C)=O)C2=C(N3CCOCC3)C(=O)c3ccccc3C2=O)cc1 | > 15900 | 9600 | 1880 | 6000 | 69 | 4570 | 13100 | 58.4 | 100 | 5190 | 221 | 487 | 2960 | 54.7 | 51.5 | 26.6
3 | Fc1ccc(Nc2nc(NCc3ccco3)c3ccccc3n2)cc1 | 2.9 | 20100 | 354 | 8250 | 581 | 14900 | 20000 | 357 | 1120 | 13600 | > 15000 | 489 | 12200 | 673 | 1910 | 1200
4 | CCOC(=O)c1cccc(NC(=O)CC2C(=O)N(c3ccc(F)cc3)C(=O)N2CCC(C)C)c1 (stereo not drawn) | > 18600 | > 43400 | > 11100 | > 43400 | 945 | > 43400 | > 43400 | 1060 | > 11100 | > 23800 | 1160 | 635 | 11800 | 593 | 1070 | 950
5 | COCCO/C(O)=C1\C(C)=NC2=C(C(=O)CC(c3ccc(OC)c(OC)c3)C2)C1c1ccccc1F (stereo not drawn) | > 17100 | > 39900 | 1350 | > 39900 | 498 | > 39900 | > 39900 | 313 | 314 | > 21900 | 551 | 970 | > 38300 | 717 | 406 | 553
6 | COc1ccc(C2CC(=O)NC3=C2C(=O)CC(c2ccc(F)cc2)C3)cc1OC (stereo not drawn) | > 17700 | > 41400 | 1490 | > 41400 | 1440 | > 41400 | > 41400 | 2090 | 1190 | > 22700 | 1070 | 1130 | > 39700 | 661 | 1990 | 1850
7 | Cc1ccc(NC(=O)C2c3ccccc3C(=O)N(CC(C)C)C2c2cccs2)c(Cl)c1 (stereo not drawn) | > 18900 | > 44100 | 849 | > 44100 | > 11300 | > 44100 | > 44100 | 741 | > 11300 | > 24100 | 747 | 981 | 8030 | 463 | 1180 | 628
8 | CN1/C(=C/c2cccc[n+]2C)Sc2ccccc21 | 108 | > 28300 | 495 | > 28300 | 567 | 4050 | > 28300 | 681 | 605 | > 15500 | 389 | 771 | 3950 | 540 | 503 | 879
9 | COc1ccc(NC(=O)C2c3ccccc3C(=O)N(CC(C)C)C2c2cccs2)cc1 (stereo not drawn) | > 20400 | > 47700 | > 12300 | > 47700 | 217 | > 47700 | > 47700 | 370 | 196 | > 26100 | 120 | 255 | 7550 | 102 | 416 | 329
10 | OC(CNC1CCCC1)Cn1c2ccc(Cl)cc2c2cc(Cl)ccc21 (stereo not drawn) | > 10400 | > 24300 | 572 | 8670 | 576 | 10900 | 20500 | 635 | 258 | > 13300 | 146 | 253 | 2020 | 990 | 690 | 652
11 | CCOC(=O)C1=C(C)N=c2s/c(=C\c3cc(Cl)ccc3O)c(=O)n2C1c1ccc(N(C)C)cc1 (stereo not drawn) | > 7800 | > 18200 | > 4680 | > 18200 | > 4680 | > 18200 | > 18200 | 2690 | 446 | > 9980 | 1000 | 1820 | 6200 | > 15000 | 235 | > 4680
12 | Oc1ccc(C2NCc3ccccc3-n3cccc32)cc1Cl (stereo not drawn) | > 19700 | > 46000 | 1090 | > 46000 | 1490 | > 46000 | > 46000 | 2350 | 395 | > 25200 | 357 | 1380 | > 44100 | 1250 | 360 | 1770
13 | CCCCCOc1ccc(N(C(C)=O)C2=C(N3CCOCC3)C(=O)c3ccccc3C2=O)cc1 | > 15500 | > 36200 | > 9290 | 22600 | 75 | 3260 | > 36200 | 59.6 | 77.5 | > 19800 | 208 | 1470 | 1840 | 327 | 70 | 36.2
